# Mdm2 MdmX PPI: human Mdm2/MdmX binding inhibition. O15151+Q00987. SaOS-2 split-luciferase Mdm2/MdmX complementation, luminescence. inhibition, % at 8 µM. 330,000 tested, 3% active. AID 485346;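 active = inhibition of at least 50% at 8 µM in the primary screen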
# Target sequence (O15151 whole entry, looked up): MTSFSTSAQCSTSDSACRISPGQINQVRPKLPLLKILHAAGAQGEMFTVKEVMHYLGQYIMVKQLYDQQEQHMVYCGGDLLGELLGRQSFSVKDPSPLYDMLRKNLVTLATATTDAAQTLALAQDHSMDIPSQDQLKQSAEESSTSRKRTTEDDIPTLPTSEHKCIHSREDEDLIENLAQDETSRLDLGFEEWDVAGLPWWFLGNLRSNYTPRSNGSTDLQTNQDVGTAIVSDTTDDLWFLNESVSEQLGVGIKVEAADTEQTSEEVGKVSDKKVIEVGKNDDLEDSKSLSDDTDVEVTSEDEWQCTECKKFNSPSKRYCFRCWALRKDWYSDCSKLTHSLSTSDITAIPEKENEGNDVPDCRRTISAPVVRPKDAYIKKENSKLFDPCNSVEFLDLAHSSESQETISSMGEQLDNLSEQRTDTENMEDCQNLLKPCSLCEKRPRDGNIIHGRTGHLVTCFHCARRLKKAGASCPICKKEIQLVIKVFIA
# Target sequence (Q00987 whole entry, looked up): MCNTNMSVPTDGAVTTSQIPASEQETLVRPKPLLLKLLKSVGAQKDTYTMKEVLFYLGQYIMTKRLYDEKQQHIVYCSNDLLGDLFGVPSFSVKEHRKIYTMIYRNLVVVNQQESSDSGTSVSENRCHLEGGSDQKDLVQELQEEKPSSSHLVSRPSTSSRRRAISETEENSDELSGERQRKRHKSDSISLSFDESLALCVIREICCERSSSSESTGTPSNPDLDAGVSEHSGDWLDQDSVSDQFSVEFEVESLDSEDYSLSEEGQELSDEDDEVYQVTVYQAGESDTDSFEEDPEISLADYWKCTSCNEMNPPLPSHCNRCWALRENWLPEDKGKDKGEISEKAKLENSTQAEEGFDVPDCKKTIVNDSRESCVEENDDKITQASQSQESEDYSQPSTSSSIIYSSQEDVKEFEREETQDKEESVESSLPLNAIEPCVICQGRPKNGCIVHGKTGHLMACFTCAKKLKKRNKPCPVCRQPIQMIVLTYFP
# 697 NFkB inh: lowers PMA/ionomycin-induced NF-kB signal in 697 B cells; 697 B-cell NF-kB luciferase reporter, 16 h; inhibition, % at 4 µM; 330,000 tested, 0.33% active; AID 435022; in the data active = inhibition above about 35%
# Jurkat NFkB inh: lowers PMA/ionomycin-induced NF-kB signal in Jurkat cells; PMA/ionomycin-induced NF-kB luciferase reporter, luminescence; inhibition, % at 4 µM; AID 435003; 330,000 tested, 0.53% active; in the data active = inhibition above about 50%
# VIM-2 inhibitor: blocks Pseudomonas aeruginosa VIM-2 metallo-beta-lactamase; purified VIM-2, nitrocefin hydrolysis, epi-absorbance fluorescence; inhibition, % at 5.6 µM; 290,000 tested, 0.89% active; AID 1527;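 active = inhibition above the mean of all tested compounds plus 3 SD, cutoff set per screening run, cut at about 7.5% in these data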;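 note: red hydrolysis product quenches plate fluorescence so inhibitors raise well fluorescence; 0% = enzyme with DMSO and 100% = DMSO without enzyme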
# aSyn UTR inh: 5' untranslated region of α-synuclein, MLPCN primary screen. alpha-synuclein 5'UTR reporter, inhibitor activity. 300,000 tested, 0.82% active. inhibition, % (tested at 7.5 µM); in the data active = inhibition above about 60%;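 note: H4 neuroglioblastoma cells stably carrying SNCA 5'UTR luciferase fusion; 0% = DMSO wells and 100% = positive control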
# IMP-1 inh: blocks Pseudomonas aeruginosa IMP-1 metallo-beta-lactamase; purified IMP-1, nitrocefin hydrolysis, epi-absorbance fluorescence; inhibition, % at 5.6 µM; 290,000 tested, 0.45% active;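 active = inhibition above the mean plus 3 SD of all compounds in the same screening run, cut at about 4.5% in these data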;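 note: 0% = IMP-1 with DMSO and 100% = DMSO wells lacking enzyme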
#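 System: purified IMP-1 / Input: IMP-1 dispensed at 0.2 nM / Medium: 50 mM HEPES pH 7.1, 50 µM ZnSO4, 0.05% Brij 35 / Timing: 15 min enzyme–compound preincubation, then 25 min nitrocefin reaction, 25 °C / Technique: plate fluorescence quenching by hydrolysis product, ex 480/em 530 nm / Repeats: singlicate testing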
# Jurkat NFkB conf: inhibitors of the PMA/ionomycin-induced NF-kB reporter in Jurkat cells, retest. shares compounds with Jurkat NFkB inh. Jurkat NF-kB luciferase, 16 h. inhibition, % at 4 µM. 2,700 tested, 27% active. AID 435020;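 active = inhibition reaching about 45% at 4 µM in either replicate, limit read from the data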;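 note: plate controls were PMA/ionomycin stimulated DMSO wells for no effect and unstimulated DMSO wells for full effect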
# Active calls of the source: *; . = no result given. Hits are enriched below; roughly 4.7% of the tested compounds scored in any of these assays.
SMILES,Mdm2 MdmX PPI,697 NFkB inh,Jurkat NFkB inh,VIM-2 inhibitor,aSyn UTR inh,IMP-1 inh,Jurkat NFkB conf
COc1cccc(CNc2ccc(C)c(Cl)c2)c1,-25,-11,-12,-2,-45,-2,.
Cc1c(O)ccc2c(CC(=O)N[C@@H](Cc3ccc(O)cc3)C(=O)O)cc(=O)oc12,-3,-46,-45,-1,15,-4,.
c1cncc(CNc2ncnc3ccc(-c4cccnc4)cc23)c1,4,16,0,.,.,.,.
COc1ccc(C(Nc2cc(C)ccn2)c2ccc3ccc(C)nc3c2O)cc1 (stereo unspecified),43,5,6,-3,4,-4,.
COC(=O)c1cn(CCC#N)nc1-c1ccc2ccccc2c1,9,16,0,0,39,-3,.
COC(=O)c1cnc(Oc2ccc(NC(=O)NC(=O)c3c(F)cccc3Cl)cc2)cc1C(F)(F)F,35,-23,50*,-1,-11,0,46
COc1cccc(-c2nn(-c3ccccc3)cc2CN(C)Cc2c(C)nc3ccccn23)c1,13,10,-7,-3,-2,-2,.
CN(Cc1ccccc1)C1=CC(=[N+]2CCCC2)CC(C)(C)C1,43,19,62*,-1,-18,0,59*
CCNC(=O)C(=O)Nc1ccc([N+](=O)[O-])cc1,-1,14,2,-3,4,-4,.
O=C(O)c1ccc(N/N=C/c2ccc3nccnc3c2)cc1,19,20,60*,0,94*,-3,18
Cc1ccc(C(=O)NNS(=O)(=O)c2ccc(F)cc2)cc1,-1,-6,-31,0,-11,0,.
O=C(Nc1ccc(S(=O)(=O)NCC2CCCO2)cc1)c1cccc(F)c1 (stereo unspecified),26,-26,9,-4,-2,-3,.
CCOC(=O)N1CCN(S(=O)(=O)c2ccc(C(=O)Nc3nc4ccccc4s3)cc2)CC1,9,-69,-26,-4,-13,-3,.
O=C(N/N=C/c1ccncc1)c1cccs1,12,-2,7,-3,-35,-2,.
O=C(COc1ccc(Br)cc1Br)NC(=O)NC1CCCC1,-98,-66,-73,-1,-237,-4,.
Nc1nc(-c2ccc3ccccc3c2)cs1,-182,-114,-159,-3,-193,0,-20
CCCc1cc(C(=O)OC)c(NC(=O)CCCC(=O)O)s1,19,16,8,-5,10,-6,.
COc1ccc(N=C2SCC(c3ccc([N+](=O)[O-])cc3)=NN2CCO)cc1,-18,-52,20,-1,15,0,.
COc1cc(C2c3c(oc4ccccc4c3=O)C(=O)N2CCN2CCOCC2)cc(OC)c1OC (stereo unspecified),12,4,2,.,-1,.,.
N#CCC(CNc1ncc(C(F)(F)F)cc1Cl)OC(=O)c1c(F)cccc1F (stereo unspecified),14,-3,75*,-1,-37,-1,21
O=C(CSc1nnc(-c2ccc(F)cc2)o1)N1CCCC1,-6,-23,-33,1,-114,-1,.
CN(Cc1nc2ccccc2c(=O)[nH]1)C(=O)c1cccc(NC(=O)c2cccs2)c1,7,-8,-8,.,.,.,.
CN(C)c1ccc(C(=O)N=c2sccn2C)cc1[N+](=O)[O-],-46,-44,-67,-3,-117,-6,.
Cc1cnc(NC(=O)CCNC(=O)c2ccccc2Cl)s1,-3,2,-21,2,-16,-1,.
CC(Oc1ccc(Cl)cc1Cl)c1nc(-c2ccc(NC(=O)c3ccncc3)cc2)no1 (stereo unspecified),40,-3,51*,1,-6,-2,57*
SMILES,Mdm2 MdmX PPI,697 NFkB inh,Jurkat NFkB inh,VIM-2 inhibitor,aSyn UTR inh,IMP-1 inh,Jurkat NFkB conf
COc1cccc(-c2ccc(SCC(=O)N3CCOCC3)nn2)c1,-11,-19,-6,-3,-28,-3,.
COc1ccccc1CNC(=O)C1CC(c2cccc([N+](=O)[O-])c2)=NO1 (stereo unspecified),13,-6,55*,2,-49,0,13
O=C(NCCS(=O)(=O)N1CCN(c2ccccc2)CC1)C1CCCC1,14,-5,-5,.,11,.,.
CC1CC(C)CN(Cc2nc(N)nc(Nc3ccccc3)n2)C1 (stereo unspecified),-6,-21,-24,-5,3,-3,.
CCOC(=O)c1c(C)[nH]c(C(=O)Nc2ccc3c(c2)OCO3)c1C,-183,-154,-187,-2,-99,-3,-94
N#CCC(CNc1ncc(C(F)(F)F)cc1Cl)OC(=O)c1cccc([N+](=O)[O-])c1 (stereo unspecified),0,16,66*,-2,-61,-3,14
COc1ccccc1CNC(=O)c1cccc(-c2ccc(C)c3ccccc23)n1,6,-13,61*,-4,39,-2,22
CCOC(=O)c1sc(-c2cccc(C(F)(F)F)c2)nc1O,11,17,2,-2,8,2,.
Cc1ccccc1C(=O)OCc1nnc(-c2ccc(Cl)cc2)o1,-18,-19,-4,-3,-29,-2,.
NNc1nc(C(F)(F)F)nc2ccccc12,24,-6,4,-3,-34,-4,.
O=C(CNC1CCN(Cc2ccccc2)CC1)Nc1ccc(S(=O)(=O)N2CCCCC2)cc1,24,-2,-6,-4,8,-2,.
CCC1(c2ccccc2)NC(=O)N(CC(=O)Nc2cc(C(F)(F)F)ccc2N2CCCC2)C1=O (stereo unspecified),15,10,54*,.,6,.,-17
O=[N+]([O-])c1ccc(Cl)c(CN2CCN(c3ncccn3)CC2)c1,16,-11,-1,-3,13,-4,.
CN1CCN(c2ccc([N+](=O)[O-])cc2C(=O)c2ccccc2)CC1,26,-4,9,-2,2,-3,.
COC(=O)c1ccccc1NC(=O)Cn1c(=O)n(Cc2ccccc2)c(=O)c2c(C)c(C)sc21,7,10,0,-3,33,-2,.
O=C(CN1C(=O)S/C(=C/C=C/c2ccccc2)C1=O)Nc1ccc(C(=O)O)cc1,-10,5,-28,1,7,0,.
CC(C)CCOc1cccc(OCC(=O)Nc2ccncc2)c1,30,-11,57*,-4,2,-3,65*
CC(=O)c1ccc(Nc2cc(C)nc3c(C)cccc23)cc1,33,-100,56*,2,8,-2,27
O=S(=O)(Nc1nc2ccccc2nc1N1CCN(CCO)CC1)c1cc(F)ccc1F,-6,9,-15,.,.,.,.
CN(C(=O)CS(=O)(=O)c1cn(CC(=O)N2CCCC2)c2ccccc12)c1ccccc1,2,12,3,0,0,-2,.
CC1(C)C[C@H]2C3=CCC4[C@@]5(C)CC[C@H](O[C@@H]6O[C@H](C(=O)O)[C@@H](O)[C@H](O)[C@H]6O)[C@@](C)(CO)C5CC[C@@]4(C)[C@]3(C)C[C@H](O)[C@@]2(CO)[C@@H](O)[C@@H]1O (stereo partly specified),7,11,-6,.,.,.,.
Oc1ccccc1/C=N/Nc1cccc2cccnc12,-236,-180,-157,-3,-234,4,4

# Screening results: PubChem BioAssay, several laboratories
